Results published in ChEMBL document CHEMBL3992522, “Antileishmanial Activity of Pyrazolopyridine Derivatives and Their Potential as an Adjunct Therapy with Miltefosine” (J Med Chem, 2017).
The source made the active and inactive calls. No cut-off for these calls is given here.

Assays:
Format in all cases: functional
Leishmania donovani [1] = experiment: Antileishmanial activity against Leishmania donovani MHOM/IN/80/DD8 promastigote forms harboring luciferase gene at 50 uM after 72 hrs by Steady-Glo reagent based luminescence assay relative to control; conditions: MHOM/IN/80/DD8, 72 h, read-out: GI
How it was run: (§1)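 Exponential-phase Dd8-Luc promastigotes at 1×10^6/mL in M199 with 10% FBS, 24 °C, given 50 and 25 µM for 72 h. Vehicle 0.1% DMSO. Steady-Glo added 1:1, luminescence (RLU) read. IC50 from four-parameter Hill regression, derived only where inhibition exceeded 90%. Means of at least three independent experiments.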

Leishmania donovani [2] = experiment: Antileishmanial activity against Leishmania donovani MHOM/IN/80/DD8 amastigote forms harboring luciferase gene infected in mouse J774 cells at 25 uM after 72 hrs by Steady-Glo reagent based luminescence assay relative to control; conditions: for inhibition of growth at 25 µM: MHOM/IN/80/DD8, J774, 72 h, read-out: GI
How it was run: (§2)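 Stationary-phase luciferase-expressing Dd8 promastigotes infected into J774 macrophages (4×10^4/mL seeded, 24 h, 37 °C, 5% CO2) at 1:8 macrophage:parasite for 24 h. Non-internalised parasites washed off. Compounds added at 50 and 25 µM in RPMI/10% FBS for 72 h. Lysis with Steady-Glo luciferin reagent plus PBS, luminescence read. Inhibition relative to untreated infected controls.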

Leishmania donovani [3] = experiment: Antileishmanial activity against Leishmania donovani MHOM/IN/80/DD8 promastigote forms harboring luciferase gene at 25 uM after 72 hrs by Steady-Glo reagent based luminescence assay relative to control; conditions: MHOM/IN/80/DD8, 72 h, read-out: GI; how it was run: as §1
Leishmania donovani [4] = experiment: Antileishmanial activity against Leishmania donovani MHOM/IN/80/DD8 amastigote forms harboring luciferase gene infected in mouse J774 cells at 50 uM after 72 hrs by Steady-Glo reagent based luminescence assay relative to control; conditions: for inhibition of growth at 50 µM: MHOM/IN/80/DD8, J774, 72 h, read-out: GI; how it was run: as §2

| Compound | inhibition of growth at 50 µM (Leishmania donovani [1]) | inhibition of growth at 25 µM (Leishmania donovani [2]) | inhibition of growth at 25 µM (Leishmania donovani [3]) | inhibition of growth at 50 µM (Leishmania donovani [4]) | growth inhibition (GI) (Leishmania donovani [2]) | growth inhibition (GI) (Leishmania donovani [4]) |
| --- | --- | --- | --- | --- | --- | --- |
| CC1(C)CC(=O)C2=C(C1)Nc1c(c(-c3c[nH]c4ccccc34)nn1-c1ccc(Cl)cc1)C2c1cccs1 (stereo not drawn) | 86.5% | 43.8% | 82.5% | 51.7% | – | – |
| COc1ccc(OC)c(-c2c3c(nc4c2c(-c2c[nH]c5ccccc25)nn4-c2ccc(F)cc2)CC(C)(C)CC3=O)c1 | 90.3% | 22.4% | 84.1% | 27.9% | – | – |
| COc1ccc(-c2c3c(nc4c2c(-c2c[nH]c5ccccc25)nn4-c2ccc(Cl)c(Cl)c2)CC(C)(C)CC3=O)cc1OC | 74.1% | – | 59.4% | – | inactive | inactive |
| O=C1C2=C(Nc3c(c(-c4c[nH]c5ccccc45)nn3-c3ccc(F)cc3)C2c2ccc(Cl)cc2)c2ccccc21 (stereo not drawn) | 68.3% | – | 54.2% | – | inactive | inactive |
| CC1(C)CC(=O)c2c(nc3c(c(-c4c[nH]c5ccccc45)nn3-c3ccc(F)cc3)c2-c2ccc(Cl)cc2)C1 | 68.6% | – | 61.3% | – | inactive | inactive |
| CC1(C)CC(=O)C2=C(C1)Nc1c(c(-c3c[nH]c4ccccc34)nn1-c1ccc(F)cc1)C2c1ccc(Cl)cc1 (stereo not drawn) | 65.3% | – | 54.3% | – | inactive | inactive |
| COc1ccc(OC)c(C2C3=C(CCC3=O)Nc3c2c(-c2c[nH]c4ccccc24)nn3-c2ccc(Cl)cc2)c1 (stereo not drawn) | 93.2% | 37.3% | 85.5% | 42.6% | – | – |
| O=C1C2=C(Nc3c(c(-c4c[nH]c5ccccc45)nn3-c3ccc(Cl)cc3)C2c2cccs2)c2ccccc21 (stereo not drawn) | 69.2% | – | 65.3% | – | inactive | inactive |
| COc1ccc(C2C3=C(Nc4c2c(-c2c[nH]c5ccccc25)nn4-c2ccc(Cl)cc2)c2ccccc2C3=O)c(OC)c1OC (stereo not drawn) | 67.4% | – | 64.2% | – | inactive | inactive |
| CC1(C)CC(=O)c2c(nc3c(c(-c4c[nH]c5ccccc45)nn3-c3ccc(Cl)cc3)c2-c2ccc(Cl)cc2)C1 | 67.4% | – | 56.7% | – | inactive | inactive |
| COc1cc(-c2c3c(nc4c2c(-c2c[nH]c5ccccc25)nn4-c2ccc(Cl)cc2)-c2ccccc2C3=O)cc(OC)c1OC | 41.1% | – | 28.3% | – | inactive | inactive |
| CC1(C)CC(=O)C2=C(C1)Nc1c(c(-c3c[nH]c4ccccc34)nn1-c1ccc(Cl)cc1)C2c1ccc(Cl)cc1 (stereo not drawn) | 65.4% | – | 62.5% | – | inactive | inactive |
| COc1ccc(-c2c3c(nc4c2c(-c2c[nH]c5ccccc25)nn4-c2ccc(Cl)cc2)CC(C)(C)CC3=O)cc1 | 52% | – | 44.3% | – | inactive | inactive |
| COc1cc(-c2c3c(nc4c2c(-c2c[nH]c5ccccc25)nn4-c2ccc(Cl)cc2)CCC3=O)cc(OC)c1OC | 72.3% | – | 66.8% | – | inactive | inactive |
| COc1ccc(-c2c3c(nc4c2c(-c2c[nH]c5ccccc25)nn4-c2ccc(Cl)cc2)-c2ccccc2C3=O)c(OC)c1OC | 63.4% | – | 52.6% | – | inactive | inactive |
| COc1cc(C2C3=C(CC(C)(C)CC3=O)Nc3c2c(-c2c[nH]c4ccccc24)nn3-c2ccc(Cl)cc2)cc(OC)c1OC (stereo not drawn) | 86.7% | 23.6% | 79.3% | 28.2% | – | – |
| COc1cc(C2C3=C(CCC3=O)Nc3c2c(-c2c[nH]c4ccccc24)nn3-c2ccc(Cl)cc2)cc(OC)c1OC (stereo not drawn) | 81.2% | 45.2% | 78.4% | 59.6% | – | – |
